High-throughput results from PubChem BioAssay.
Yeast life ext: yeast lifespan extension; S. cerevisiae growth with nicotinamide, OD615; deaD strain in restrictive glucose medium; inhibition of the nicotinamide effect, % at 10 µM; 130,000 compounds, 0.68% hits; AID 775;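 active = inhibition above a set limit, placed 3 SD over the median of all compounds, cut at about 26% in these data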;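 note: 0% = nicotinamide-treated wells and 100% = cells grown without nicotinamide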
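System: DeaD-strain S. cerevisiae / Buffer or medium: CSMM-D, restrictive glucose (dextrose) synthetic minimal medium / Probe or stimulus: nicotinamide, 1.5 mM, co-present with compound / Compound: one concentration, 10 µM, DMSO 0.25% / Incubation: 48 h compound exposure at 30 °C, humidified / Technique: optical density (absorbance) at 615 nm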
Efa HMGR inh: inhibitors of class II HMG-CoA reductase from Enterococcus faecalis; purified E. faecalis HMGR, NADPH absorbance 340 nm kinetic; inhibition, % at 10 µM; 190,000 compounds, 0.41% hits; AID 1066;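 active = inhibition above a set limit, the median over all tested compounds plus 3 SD, cut at about 9.5% in these data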;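 note: enzyme runs in reverse so mevalonate oxidation gives rising NADPH absorbance; 0% = complete reaction with DMSO and 100% = background rate lacking mevalonate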
Yeast growth inh: reduces growth of yeast BB579 in restrictive medium | S. cerevisiae BB579 growth, OD615, 48 h | inhibition, % at 10 µM | 140,000 compounds, 0.51% hits;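 active = inhibition above a set limit, 3 SD over the mean compound inhibition, cut at about 44% in these data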
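Test system: S. cerevisiae DeaD strain BB579 yeast; Medium: restrictive CSMM-D medium; Compound: one dose, 10 µM compound with 0.25% DMSO; Incubation: 4 h cell preincubation, 48 h compound exposure, 30 °C humidified; Signal: OD at 615 nm; Benchmarks: amphotericin B at 10 µg/mL as positive control.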
SDO1 yeast rescue: sdo1-depleted yeast growth rescue. S. cerevisiae sdo1-depleted JHY4D growth rescue, OD600 30 h; stronger effect = higher value; pdr5 snq2 efflux-pump mutant strain. z-score at 10 µM. 140,000 compounds, 0.21% hits;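 active = z-score above 3 at both the 24 hr and the 30 hr optical density reads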;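 note: z-score against mean and SD of all compound wells on the same plate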
Active calls of the source: *; / = no result shown. The list is not random: actives were taken first. Their share in the collection is about 1.3%.

SMILES	Yeast life ext	Efa HMGR inh	Yeast growth inh	SDO1 yeast rescue
O=C(Nc1ccc(N2CCCC2)c(Cl)c1)c1ccc2c(c1)OCCO2	/	9.6*	-25.8	-0.29
ClC(Br)=C(n1cnc2ccccc21)n1cnc2ccccc21	41.3*	-0.7	-53.4	-1.26
COc1ccccc1/C=N/NC(=O)CCn1cnc2ccccc21	3.6	-4.7	-21.7	1.1
Cn1cc(CN2CCN(c3ncccn3)CC2)c(-c2cccc(Cl)c2)n1	/	9.6*	/	/
CC(C)OCCCNS(=O)(=O)c1ccc2ccccc2c1	108.4*	-2.0	-40.9	-0.26
Cc1cc(C)c(S(=O)(=O)CCC(C)C)c(=O)[nH]1	/	-0.5	/	/
O=C(NCc1ccccc1)NC(O)C(Cl)(Cl)Cl (centres undefined)	/	-4.1	/	/
CCOc1ccc(/C(O)=C2/C(=O)C(=O)N(CC3CCCO3)C2c2ccco2)cc1 (centres undefined)	/	28.6*	-19.4	0.91
O=C1NC2(CCCCC2)C(=O)N1Cc1cccc(C(F)(F)F)c1	/	-0.3	/	/
CC(=NCCc1c(C)[nH]c2ccc(C)cc12)C1=C(O)CC(c2ccccc2)CC1=O (centres undefined)	57.7*	-2.8	-11.8	-1.06
Cn1/c(=N/NC(=O)c2ccccc2F)sc2ccccc21	/	-7.5	/	/
CC(C)Oc1ccc(C(CC(=O)O)n2cnnn2)cc1 (centres undefined)	/	3.2	/	/
Cc1c(C(=O)N/N=C/c2ccncc2)no[n+]1[O-]	/	-1.7	/	/
Cc1ccc(S(=O)(=O)Nc2cccc(/C=C/C(=O)O)c2)cc1	-10.5	11.1*	5.2	-0.15
CN1CCN(C(=S)Nc2cc(S(=O)(=O)N3CCOCC3)ccc2Cl)CC1	/	-6.5	/	/
CCOC(=O)CCc1c(C)nc2ncnn2c1C	-16.8	3.1	-23.5	0.79
CSc1nc(-c2ccccc2)cn1-c1ccc(NC(C)=O)cc1	/	9.8*	/	/
CC(=Nc1ccc2c(c1)nc(CO)n2C)C1=C(O)CC(C)(C)CC1=O	45.8*	-0.1	-66.5	0.85
CC(NC(=O)Nc1ccc(Cl)cc1)C(c1cccs1)N1CCOCC1 (centres undefined)	-6.5	-0.9	48.5*	0.1
CCCCCCC(=O)Oc1ccc(N2C(=O)CCC2=O)cc1	/	-4.4	/	/
O=C1CN(C(=O)CSc2nnc3ccccn23)c2ccccc2N1	9.3	12.2*	-26.4	0.33
Clc1ncnc2scc(-c3ccc(Br)cc3)c12	0.5	-1.6	-6.7	-1.1
O=C(Cn1cc(C(=O)C(F)(F)F)c2ccccc21)N1CCOCC1	/	13.8*	/	/
O=c1[nH]c2ccccc2nc1C(Cl)c1ccccc1 (centres undefined)	37.4*	-3.4	-42.1	1
O=C1c2ccccc2C(=O)N1c1ncc(Cc2ccc(Cl)cc2)s1	47.1*	-3.9	-1.8	-0.28
SMILES	Yeast life ext	Efa HMGR inh	Yeast growth inh	SDO1 yeast rescue
COc1ccc(CCN2C(=O)C(O)=C(C(=O)c3ccco3)C2c2cccs2)cc1OC (centres undefined)	83.1*	-1.6	-33.4	1.66
O=C1Nc2ccccc2C12OCC1(CO2)COC2(OC1)C(=O)Nc1ccccc12 (centres undefined)	67.5*	0.8	-46.1	0.17
C=CCNC(=O)c1c(C(F)(F)F)nn(C)c1Cl	/	9.6*	/	/
CN1C(=O)C(C(=O)Nc2ccccc2F)c2ccccc21 (centres undefined)	44.5*	-2.9	-13.8	-0.03
COC(=O)/C=C1\SC(=NC(=O)c2cccc(Cl)c2)NC1=O	-7.0	-4.8	-19.8	0.24
Cc1ccc(CNc2nc3ccccc3s2)s1	32.4*	1.1	-37.7	-1.91
COCCN(C(=S)Nc1cccc(C)c1)C(C)c1cccnc1 (centres undefined)	/	2.4	/	/
CC1CCN(C(=O)C2c3ccccc3C(=O)N3CCc4ccccc4C23)CC1 (centres undefined)	-8.1	-7.4	-28.1	-1.15
COc1ccc(-c2cc3nc(C)cc(N4CC(C)CC(C)C4)n3n2)cc1 (centres undefined)	/	-3.3	71.4*	-2
CCCCOCCCNC(=O)c1ccc(OC)cc1	-9.0	-2.4	-10.3	1.67
Cc1cc(C(=O)OC(C(=O)Nc2ccc(C)c(Cl)c2)c2ccccc2)c(C)o1 (centres undefined)	1.1	2.5	2.4	-0.29
COC(=O)/C=C1/SC(=NC(=O)c2ccccc2)NC1=O	28.1*	-6.0	18.8	0.11
Cc1cc2occ(CC(=O)NCc3cccs3)c2cc1C(C)C	3.5	-0.5	-19.7	-1.37
Cc1oc(-c2ccc3c(c2)OCCO3)cc1C(=O)O	/	-2.1	89.8*	0.23
O=C(O)c1n[nH]c2c1CCCC2	-2.6	-5.2	-8.2	1.29
CC(C)c1ccc(NC(=O)c2sccc2-n2cccc2)cc1	/	-1.3	/	/
O=C(OCC(=O)c1c[nH]c2ccccc12)c1ccc([N+](=O)[O-])s1	/	-4.8	/	/
Cc1cc(=O)oc2cc(OC(=O)CCCCCN3C(=O)c4ccccc4C3=O)ccc12	31.9*	-1.7	-50.0	0.66
Oc1cccc(C=NCc2ccccc2)c1O	-19.4	3.4	98.1*	0.2
Cc1cccc(-c2nnc3sc(-c4ccccc4C)nn23)c1	-8.1	-2.8	43.9*	-3.11
CC(=NCCc1c(C)[nH]c2ccc(OC(F)(F)F)cc12)C1=C(O)CC(c2ccccc2)CC1=O (centres undefined)	/	11.5*	/	/
O=[N+]([O-])c1c(C(Cl)Cl)nn(-c2ccccc2)c1N1CCCC1	45.2*	-4.6	-42.5	-2.37
O=C(CSc1nnnn1-c1ccccc1)Nc1ccc(N2CCOCC2)c(Cl)c1	-26.2	15.2*	-7.9	-0.49
Cc1cc(C(=O)COc2ncnc3sccc23)c(C)n1C	35.0*	-2.5	-63.1	-0.3
CCN1C(=O)N[C@H](c2ccc(Br)cc2)C(C(C)=O)=C1C	40.1*	-4.2	-20.0	0.3
SMILES	Yeast life ext	Efa HMGR inh	Yeast growth inh	SDO1 yeast rescue
COc1ccc([C@H]2[C@H](C(=O)OC(C)(C)C)N3N=Cc4ccccc4C3C23C(=O)c2ccccc2C3=O)cc1OC (some centres undefined)	37.7*	-2.2	-10.6	0.05
CCn1cc(/C=N\NC(=O)Cc2ccc(Cl)cc2)cn1	-2.0	-1.4	-7.1	0.37
O=C(Cc1csc(-c2ccccc2)n1)NCc1cccs1	/	11.2*	/	/
Cc1[nH]nc2c1C1(CCC3(CC1)OCCO3)C(C#N)=C(N)O2	-6.5	10.3*	-0.4	-0.39
NNC(=O)c1cccc(COc2cccc(Br)c2)c1	-19.8	-2.5	-8.3	-0.66
c1ccc(-c2ccc(OCCCn3cncn3)cc2)cc1	-17.8	-4.2	79.8*	-2.48
O=C1c2cccc3c([N+](=O)[O-])ccc(c23)C(=O)N1c1ccc(Cl)cn1	33.0*	-2.8	-22.9	-2.47
O=c1oc2ccccc2cc1-c1ccc(O)cc1	-5.3	-3.2	1.3	1.35
CCOC(=O)c1ccc(N=c2sc(C(=O)OC)cc(=O)n2-c2ccc(C(=O)OCC)cc2)cc1	3.9	3.9	-34.5	-0.86
CSc1nsc(SC)c1C(=O)N1CCN(S(=O)(=O)c2ccc(C)cc2)C1C(C)C (centres undefined)	/	-2.7	-1.9	-1.04
CCCCC(=Nc1ccccc1OC)C1=C(O)CC(c2ccccc2)CC1=O (centres undefined)	66.5*	-3.4	17.1	-1.52
CC(C)OC(=O)c1c(F)c(F)c(N2CCOCC2)c(F)c1F	44.3*	0.1	-6.2	-0.09
COc1ccc2c(c1OC)C(=O)OC2Nn1cncn1 (centres undefined)	50.7*	3.3	-56.5	0.12
Cc1cc(NCCN2CCOCC2)n2ncc(-c3ccccc3)c2n1	42.4*	-2.5	13.0	-0.21
CCCCNC(=O)C1CCN(S(=O)(=O)N2CCOCC2)CC1	/	2.4	/	/
